Experimental data reported in ChEMBL document CHEMBL2040794, “Synthesis and structure-activity analysis of new phosphonium salts with potent activity against African trypanosomes” (J Med Chem, 2012).

Assays:
[1] = tested on: Trypanosoma brucei brucei; test: Antitrypanosomal activity against diminazene-, pentamidine-, and melaminophenyl arsenical-resistant HAPT1-deficient Trypanosoma brucei brucei B48 after 3 days by alamar blue assay; format: functional, organism-based; conditions: Trypanosoma brucei, B48, 72 h
Method in brief: (§1)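 Bloodstream-form T. b. brucei (wild-type s427; TbAT1-KO, made from s427 by TbAT1 deletion; B48, selected from TbAT1-KO in vitro on pentamidine, lacking functional HAPT1). Cells were exposed to compound for 48 h, then resazurin (Alamar blue) was added for a further 24 h. A single fluorescence reading gave EC50.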

L6 = test: Cytotoxicity against rat L6 cells after 72 hrs by alamar blue assay; format: cell-based; conditions: Rattus norvegicus, L6, 72 h
[2] = Selectivity index, ratio of EC50 for rat L6 cells to EC50 for Trypanosoma brucei rhodesiense STIB900; format: toxicity, cell-based; conditions: L6 cells, read-out: Ratio EC50
Method in brief: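 Ratio of EC₅₀ in L6 cells to EC₅₀ against T. b. rhodesiense STIB900, both from Alamar blue assays.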

[3] = Selectivity index, ratio of EC50 for human HEK cells to EC50 for wild type Trypanosoma brucei brucei Lister 427; format: toxicity, cell-based, HEK293; conditions: HEK cells, read-out: Ratio EC50
Method in brief: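 Ratio of EC₅₀ in HEK cells to EC₅₀ in wild-type T. b. brucei s427, both from resazurin assays.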

[4] = tested on: Trypanosoma brucei rhodesiense; test: Antitrypanosomal activity against Trypanosoma brucei rhodesiense STIB900 infected in rat L6 cells after 72 hrs by alamar blue assay; format: functional, organism-based; conditions: Trypanosoma brucei, STIB900, 72 h
[5] = tested on: Trypanosoma brucei brucei; test: Resistance factor, ratio of EC50 for diminazene aceturate-resistant TbAT1 gene-deficient Trypanosoma brucei brucei AT1-KO to EC50 for wild type Trypanosoma brucei brucei Lister 427; format: functional
Method in brief: (§2)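 Resistance factor is the EC50 in the resistant line (TbAT1-KO or B48) divided by the EC50 in wild-type s427. […] Resistant and wild-type EC50s were compared by Student t-test.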

[6] = tested on: Trypanosoma brucei brucei; test: Antitrypanosomal activity against wild type Trypanosoma brucei brucei Lister 427 after 3 days by alamar blue assay; format: functional, organism-based; conditions: Trypanosoma brucei, Lister 427, 72 h; method in brief: as §1
[7] = tested on: Trypanosoma brucei brucei; test: Resistance factor, ratio of EC50 for diminazene-, pentamidine-, and melaminophenyl arsenical-resistant HAPT1-deficient Trypanosoma brucei brucei B48 to EC50 for wild type Trypanosoma brucei brucei Lister 427; format: functional; method in brief: as §2
[8] = Cytotoxicity against human HEK cells after 3 days by alamar blue assay; format: cell-based, HEK293; conditions: Homo sapiens, HEK293, 72 h
Method in brief: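 Human embryonic kidney cells tested by resazurin (Alamar blue) assay: 48 h with compound, then 24 h more after dye addition, single reading; EC₅₀ derived.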

[9] = tested on: Trypanosoma brucei brucei; test: Antitrypanosomal activity against diminazene aceturate-resistant TbAT1 gene-deficient Trypanosoma brucei brucei AT1-KO after 3 days by alamar blue assay; format: functional, organism-based; conditions: Trypanosoma brucei, AT1-KO, 72 h; method in brief: as §1

Compound | EC50 [1] [nM] | EC50 (L6) [nM] | selectivity ratio [2] | selectivity ratio [3] | EC50 [4] [nM] | Ratio EC50 [5] | EC50 [6] [nM] | Ratio EC50 [7] | EC50 [8] [nM] | EC50 [9] [nM]
Cc1ccc([P+](Cc2ccc(C(=O)c3ccccc3)cc2)(c2ccc(C)cc2)c2ccc(C)cc2)cc1.[Br-] | 11 | 1350 | 16.7 | 505 | 81 | 0.2 | 64 | 0.2 | 32500 | 12
COc1ccc([P+](Cc2ccc(C(=O)c3ccc(C[P+](c4ccc(OC)cc4)(c4ccc(OC)cc4)c4ccc(OC)cc4)cc3)cc2)(c2ccc(OC)cc2)c2ccc(OC)cc2)cc1.[Br-].[Br-] | 230 | 11800 | 40 | 529 | 290 | 1.6 | 320 | 0.7 | 172000 | 520
CCCCCCCC[P+](CCCCCCCC)(CCCCCCCC)Cc1ccc(C(=O)c2ccc(C[P+](CCCCCCCC)(CCCCCCCC)CCCCCCCC)cc2)cc1.[Br-].[Br-] | 45 | 1000 | 5 | 639 | 220 | 1.4 | 42 | 1.1 | 27000 | 61
Cc1ccc([P+](CCc2ccc(CCCc3ccc(CC[P+](c4ccc(C)cc4)(c4ccc(C)cc4)c4ccc(C)cc4)cc3)cc2)(c2ccc(C)cc2)c2ccc(C)cc2)cc1.[Cl-].[Cl-] | 48 | 645 | 8.8 | 73 | 73 | 0.6 | 77 | 0.6 | 5600 | 43
Cc1cccc([P+](Cc2ccc(Cc3ccc(C[P+](c4cccc(C)c4)(c4cccc(C)c4)c4cccc(C)c4)cc3)cc2)(c2cccc(C)c2)c2cccc(C)c2)c1.[Br-].[Br-] | 130 | 939 | 4 | 524 | 231 | 1 | 140 | 0.9 | 72600 | 140
CC(C)[P+](Cc1ccc(Cc2ccc(C[P+](c3ccccc3)(c3ccccc3)C(C)C)cc2)cc1)(c1ccccc1)c1ccccc1.[Br-].[Br-] | 430 | 3440 | 6.4 | > 680 | 534 | 0.9 | 440 | 1 | > 300000 | 400
Cc1cccc([P+](Cc2ccc(C(=O)c3ccccc3)cc2)(c2cccc(C)c2)c2cccc(C)c2)c1.[Br-] | 110 | 2610 | 9.5 | 281 | 274 | 0.8 | 170 | 0.7 | 48200 | 150
C[P+](C)(Cc1ccc(CCCc2ccc(C[P+](C)(C)c3ccccc3)cc2)cc1)c1ccccc1.[Br-].[Br-] | 1090 | 59500 | 49 | > 230 | 1220 | 1.1 | 1270 | 0.9 | > 300000 | 1370
COc1ccccc1[P+](Cc1ccc(Cc2ccc(C[P+](c3ccccc3OC)(c3ccccc3OC)c3ccccc3OC)cc2)cc1)(c1ccccc1OC)c1ccccc1OC.[Br-].[Br-] | 66 | 1080 | 5 | 2560 | 209 | 0.9 | 80 | 0.8 | 204000 | 74
